Experimental data published in ChEMBL document CHEMBL2331340, “Novel antitumor indolizino[6,7-b]indoles with multiple modes of action: DNA cross-linking and topoisomerase I and II inhibition” (J Med Chem, 2013).
Activity calls are given as the source filed them. The calls are words filed in the database; no cut-off is given here.

Legend:
KB = experiment: Cytotoxicity against human KB cells after 72 hrs by Alamar blue assay
CCRF-CEM = experiment: Cytotoxicity against human CCRF-CEM cells after 72 hrs by XTT assay; format: functional, cell-based
Method in brief: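 CCRF-CEM T-ALL cells incubated with compound for 72 h. XTT with phenazine methosulfate then added for 6 h at 37 °C, absorbance read at 450 and 630 nm. IC50 from six or seven concentrations by median-effect analysis; mean ± STDEV, n = 3.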

[1] = Cytotoxicity against human OECM1 cells after 72 hrs by Alamar blue assay; format: functional, cell-based; details: OECM1, 72 h
Method in brief: (§1)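 Cells exposed to compound for 72 h, then Alamar blue added with a further 10−12 h at 37 °C and a spectrophotometric read. IC50 from six or seven concentrations by median-effect analysis; mean ± STDEV, n = 3. CL141T is a line derived from a patient lung tumor passaged as a SCID mouse xenograft.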

MES-SA = experiment: Resistance factor, ratio of IC50 for human MES-SA/Dx5 cells to IC50 for human MES-SA cells; format: functional
MX1 = experiment: Cytotoxicity against human MX1 cells after 72 hrs by SRB assay; format: functional, cell-based; details: MX1, 72 h
[2] = Resistance factor, ratio of IC50 for human KB-VIN10 cells to IC50 for human KB cells; format: functional
[3] = target: DNA topoisomerase 2-alpha (Homo sapiens) (UniProt P11388); experiment: Inhibition of DNA topoisomerase 2 (unknown origin)-mediated relaxation of supercoiled pHOT DNA after 30 to 45 mins by agarose gel electrophoresis
Method in brief: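 Supercoiled pHOT DNA (125 ng) with compound in buffer stated as 0.5 M Tris-HCl pH 8.0, 1.5 M NaCl, 100 mM MgCl2, 5 mM DTT, 300 μg/mL BSA, 20 mM ATP, at 37 °C. Methods state 6 units topo II, figure legend 5 units; 30−45 min, SDS stop. Products run on 1% agarose and stained with ethidium bromide.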

[4] = Cytotoxicity against human CL141T cells after 72 hrs by Alamar blue assay; format: functional, cell-based
Method in brief: as §1

[5] = Cytotoxicity against human MES-SA cells after 72 hrs by Presto Blue assay; format: functional, cell-based
Method in brief: (§2)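 MES-SA and doxorubicin-resistant MES-SA/dx5 cells exposed for 72 h, then PrestoBlue added for 3 h at 37 °C, absorbance read at 570 and 600 nm. IC50 by median-effect analysis of six or seven concentrations; mean ± STDEV of three to six independent experiments.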

A549 = experiment: Cytotoxicity against human A549 cells after 72 hrs by Alamar blue assay; format: functional, cell-based; details: A549, 72 h
Method in brief: as §1

HT-29 = experiment: Cytotoxicity against human HT-29 cells after 72 hrs by Alamar blue assay; format: functional, cell-based; details: HT-29, 72 h
Method in brief: as §1

[6] = Cytotoxicity against human MES-SA/Dx5 cells after 72 hrs by Presto Blue assay; format: functional, cell-based; details: MES-SA/Dx5, 72 h
Method in brief: as §2

HCT-116 = experiment: Cytotoxicity against human HCT116 cells after 72 hrs by Alamar blue assay; format: functional, cell-based; details: HCT-116, 72 h
Method in brief: as §1

[7] = Cytotoxicity against human HEL299 cells; format: cell-based; details: HEL 299
PC-3 = experiment: Cytotoxicity against human PC3 cells after 72 hrs by Alamar blue assay; format: functional, cell-based; details: PC-3, 72 h
Method in brief: as §1

[8] = Cytotoxicity against human KB-VIN10 cells after 72 hrs by Alamar blue assay; details: KB-VIN10, 72 h
[9] = target: T1, DNA topoisomerase 1 (Homo sapiens) (UniProt P11387); experiment: Inhibition of DNA topoisomerase 1 (unknown origin)-mediated relaxation of supercoiled pHOT DNA at 25 to 200 uM after 30 to 45 mins by agarose gel electrophoresis
T1 sequence (whole entry): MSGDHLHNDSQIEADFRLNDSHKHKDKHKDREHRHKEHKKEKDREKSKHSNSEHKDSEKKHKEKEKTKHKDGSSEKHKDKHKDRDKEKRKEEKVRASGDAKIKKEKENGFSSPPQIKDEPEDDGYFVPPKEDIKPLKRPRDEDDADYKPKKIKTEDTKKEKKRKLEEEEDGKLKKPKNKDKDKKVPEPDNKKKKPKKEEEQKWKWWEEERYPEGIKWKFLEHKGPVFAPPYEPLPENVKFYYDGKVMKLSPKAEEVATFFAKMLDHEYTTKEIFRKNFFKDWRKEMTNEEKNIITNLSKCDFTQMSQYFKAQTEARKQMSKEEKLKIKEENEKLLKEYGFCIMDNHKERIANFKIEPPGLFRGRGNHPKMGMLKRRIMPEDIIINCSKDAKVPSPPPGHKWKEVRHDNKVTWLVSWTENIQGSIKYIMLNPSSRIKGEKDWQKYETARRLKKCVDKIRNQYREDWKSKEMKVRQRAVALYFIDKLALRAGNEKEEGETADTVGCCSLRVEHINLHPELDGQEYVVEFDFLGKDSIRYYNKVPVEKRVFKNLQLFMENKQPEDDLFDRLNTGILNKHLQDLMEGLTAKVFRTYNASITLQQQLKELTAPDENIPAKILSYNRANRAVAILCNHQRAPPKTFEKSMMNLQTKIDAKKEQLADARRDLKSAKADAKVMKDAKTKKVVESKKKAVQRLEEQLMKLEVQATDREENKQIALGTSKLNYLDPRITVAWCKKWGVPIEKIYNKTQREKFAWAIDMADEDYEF
Method in brief: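 Supercoiled pHOT DNA (200 ng) and compound in 10 mM Tris-HCl pH 7.9 with 1 mM EDTA at 37 °C. Reaction started with 1 unit topo I, run 30−45 min, stopped with 10% SDS. Products separated on 1% agarose at 50 V for 90 min and stained with ethidium bromide.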

[10] = target: DNA topoisomerase 2-alpha (Homo sapiens) (UniProt P11388); details: 50 to 200 uM

DNA topoisomerase 2-alpha (Homo sapiens), sequence (P11388 whole entry): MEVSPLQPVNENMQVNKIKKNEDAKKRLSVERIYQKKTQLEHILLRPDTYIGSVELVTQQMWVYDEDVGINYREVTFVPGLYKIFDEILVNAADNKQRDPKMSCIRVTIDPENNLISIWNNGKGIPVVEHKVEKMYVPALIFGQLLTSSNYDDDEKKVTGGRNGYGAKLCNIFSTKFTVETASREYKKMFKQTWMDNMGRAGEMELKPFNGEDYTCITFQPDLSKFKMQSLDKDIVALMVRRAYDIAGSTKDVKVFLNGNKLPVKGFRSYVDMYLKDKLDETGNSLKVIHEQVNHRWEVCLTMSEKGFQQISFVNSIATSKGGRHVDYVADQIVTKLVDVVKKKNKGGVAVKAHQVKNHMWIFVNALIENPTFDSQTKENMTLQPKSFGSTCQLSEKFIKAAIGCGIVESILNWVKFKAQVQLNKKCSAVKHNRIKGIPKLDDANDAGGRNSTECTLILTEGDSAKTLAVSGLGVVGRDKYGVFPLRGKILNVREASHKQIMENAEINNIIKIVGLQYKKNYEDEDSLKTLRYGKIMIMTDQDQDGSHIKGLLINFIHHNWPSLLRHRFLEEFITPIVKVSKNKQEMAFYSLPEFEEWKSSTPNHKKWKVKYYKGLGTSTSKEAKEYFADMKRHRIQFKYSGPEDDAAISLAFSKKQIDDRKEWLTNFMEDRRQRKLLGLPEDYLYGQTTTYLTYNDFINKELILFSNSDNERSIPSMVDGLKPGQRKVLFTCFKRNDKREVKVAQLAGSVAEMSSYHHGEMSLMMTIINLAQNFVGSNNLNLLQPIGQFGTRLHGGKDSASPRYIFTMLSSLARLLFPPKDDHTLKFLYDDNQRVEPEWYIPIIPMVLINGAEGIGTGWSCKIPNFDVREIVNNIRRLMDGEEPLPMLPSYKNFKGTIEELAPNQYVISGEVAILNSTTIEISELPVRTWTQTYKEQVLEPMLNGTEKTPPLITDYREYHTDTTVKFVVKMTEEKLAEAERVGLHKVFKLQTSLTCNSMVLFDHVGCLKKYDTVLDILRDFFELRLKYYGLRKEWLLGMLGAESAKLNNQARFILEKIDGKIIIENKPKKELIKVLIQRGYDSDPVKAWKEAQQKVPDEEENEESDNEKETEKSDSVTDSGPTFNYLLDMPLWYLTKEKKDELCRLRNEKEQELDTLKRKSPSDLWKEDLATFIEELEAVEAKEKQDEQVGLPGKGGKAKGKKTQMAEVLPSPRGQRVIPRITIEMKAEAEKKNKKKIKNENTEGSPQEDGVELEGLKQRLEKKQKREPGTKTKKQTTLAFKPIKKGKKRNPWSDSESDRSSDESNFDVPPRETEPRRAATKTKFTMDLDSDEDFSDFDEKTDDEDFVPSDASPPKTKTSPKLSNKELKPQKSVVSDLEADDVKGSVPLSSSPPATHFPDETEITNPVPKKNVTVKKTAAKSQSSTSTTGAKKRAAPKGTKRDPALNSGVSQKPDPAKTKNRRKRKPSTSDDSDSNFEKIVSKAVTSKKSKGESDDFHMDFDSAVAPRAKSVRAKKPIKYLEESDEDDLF

| Structure (SMILES) | IC50 (KB) [nM] | IC50 (CCRF-CEM) [nM] | IC50 [1] [nM] | Ratio IC50 (MES-SA) | IC50 (MX1) [nM] | Ratio IC50 [2] | inhibition [3] | IC50 [4] [nM] | IC50 [5] [nM] | IC50 (A549) [nM] | IC50 (HT-29) [nM] | IC50 [6] [nM] | IC50 (HCT-116) [nM] | IC50 [7] [nM] | IC50 (PC-3) [nM] | IC50 [8] [nM] | inhibition [9] | inhibition [10] |
| --- | --- | --- | --- | --- | --- | --- | --- | --- | --- | --- | --- | --- | --- | --- | --- | --- | --- | --- |
| CCNC(=O)OCc1c(COC(=O)NCC)c2n(c1C)Cc1c(c3ccccc3n1C)C2 | 2750 | 40 | 1900 | 0.36 | 460 | 0.94 | Dose-dependent effect | 2840 | 780 | 4830 | 11300 | 280 | 2330 | 15500 | 4110 | 2600 | Active | – |
| COc1cc([C@@H]2c3cc4c(cc3[C@@H](O[C@@H]3O[C@@H]5CO[C@@H](C)O[C@H]5[C@H](O)[C@H]3O)[C@H]3COC(=O)[C@H]23)OCO4)cc(OC)c1O | – | – | – | – | – | – | – | – | – | – | – | – | – | – | – | – | – | Active |
